Assay [1] concerns the target Transient receptor potential cation channel subfamily M member 8 (Mus musculus) (UniProt Q8R4D5). The following applies: Dorsal root ganglion, HEK T-REx, 100 uM.
In assay [2] the target is Transient receptor potential cation channel subfamily A member 1 (Homo sapiens, UniProt O75762). Nature of the assay: Agonist activity at TRPA1 isolated from human W138 cells expressed in HEK293T cells assessed as intracellular Ca2+ influx at 100 uM by Fluo-4 AM staining-based fluorescence analysis. It counts as cell-based. In short, it runs like this: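 Tetracycline-induced (1 μg/mL) stable hTRPA1 in HEK T-REx cells, Fluo-4 AM loaded (3 μM, 1 h, 37 °C) in HEPES buffer pH 7.4 with probenecid; Ca2+ read at 37 °C. Compound 0.01−100 μM; HC-030031 30 μM pretreated 3 min. Responses as % of 5 μM ionomycin or of 100 μM AITC; TREx cells without TRPA1 as control; n = 4−8.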
Sequence of Transient receptor potential cation channel subfamily A member 1 (O75762 whole entry): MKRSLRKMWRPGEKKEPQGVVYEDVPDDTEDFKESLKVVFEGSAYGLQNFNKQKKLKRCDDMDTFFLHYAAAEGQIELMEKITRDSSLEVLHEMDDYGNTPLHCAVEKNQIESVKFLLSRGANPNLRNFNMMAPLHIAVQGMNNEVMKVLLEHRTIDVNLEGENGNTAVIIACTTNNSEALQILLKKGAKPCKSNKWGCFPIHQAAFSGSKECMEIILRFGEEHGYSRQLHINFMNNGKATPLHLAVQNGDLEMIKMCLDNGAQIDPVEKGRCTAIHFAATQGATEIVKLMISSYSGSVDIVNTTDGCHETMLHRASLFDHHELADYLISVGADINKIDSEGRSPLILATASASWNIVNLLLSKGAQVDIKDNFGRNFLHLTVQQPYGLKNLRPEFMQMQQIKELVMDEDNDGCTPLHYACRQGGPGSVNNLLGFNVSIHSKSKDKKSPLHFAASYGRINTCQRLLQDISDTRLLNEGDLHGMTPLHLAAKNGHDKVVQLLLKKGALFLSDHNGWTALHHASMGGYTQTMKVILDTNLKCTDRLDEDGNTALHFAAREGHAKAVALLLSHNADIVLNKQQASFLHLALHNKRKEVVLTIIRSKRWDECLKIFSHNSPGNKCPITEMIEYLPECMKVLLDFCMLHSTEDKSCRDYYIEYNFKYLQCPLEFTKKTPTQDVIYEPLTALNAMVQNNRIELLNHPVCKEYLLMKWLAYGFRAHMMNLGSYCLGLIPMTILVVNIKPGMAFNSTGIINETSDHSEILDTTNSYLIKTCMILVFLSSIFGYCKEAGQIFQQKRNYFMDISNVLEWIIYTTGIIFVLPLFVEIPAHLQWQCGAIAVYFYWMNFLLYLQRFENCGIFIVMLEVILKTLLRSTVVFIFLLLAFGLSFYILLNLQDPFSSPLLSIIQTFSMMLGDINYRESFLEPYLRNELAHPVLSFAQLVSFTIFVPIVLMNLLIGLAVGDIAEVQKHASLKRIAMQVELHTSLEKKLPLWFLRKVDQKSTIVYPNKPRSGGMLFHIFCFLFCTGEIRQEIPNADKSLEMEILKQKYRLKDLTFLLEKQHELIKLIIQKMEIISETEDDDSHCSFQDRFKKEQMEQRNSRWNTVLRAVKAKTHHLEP

The target in assay [3] is Transient receptor potential cation channel subfamily V member 1 (Homo sapiens, UniProt Q8NER1). Nature of the assay: Competitive antagonist activity at human brain TRPV1 expressed in HEK293T cells assessed as inhibition of CAP-induced intracellular Ca2+ influx at 50 uM preincubated for 3 mins followed by CAP challenge measured after 10 mins of post compound washout. The following applies: HEK-293T. It counts as cell-based. In short, it runs like this: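 hTRPV1-HEK293T cells incubated 3 min with 50 μM compound, washed six times with buffer, kept 10 min at 37 °C in dark, then challenged with 0.01 μM capsaicin; Fluo-4 Ca2+ read-out as % of 10 μM capsaicin.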
Sequence of Transient receptor potential cation channel subfamily V member 1 (Q8NER1 whole entry): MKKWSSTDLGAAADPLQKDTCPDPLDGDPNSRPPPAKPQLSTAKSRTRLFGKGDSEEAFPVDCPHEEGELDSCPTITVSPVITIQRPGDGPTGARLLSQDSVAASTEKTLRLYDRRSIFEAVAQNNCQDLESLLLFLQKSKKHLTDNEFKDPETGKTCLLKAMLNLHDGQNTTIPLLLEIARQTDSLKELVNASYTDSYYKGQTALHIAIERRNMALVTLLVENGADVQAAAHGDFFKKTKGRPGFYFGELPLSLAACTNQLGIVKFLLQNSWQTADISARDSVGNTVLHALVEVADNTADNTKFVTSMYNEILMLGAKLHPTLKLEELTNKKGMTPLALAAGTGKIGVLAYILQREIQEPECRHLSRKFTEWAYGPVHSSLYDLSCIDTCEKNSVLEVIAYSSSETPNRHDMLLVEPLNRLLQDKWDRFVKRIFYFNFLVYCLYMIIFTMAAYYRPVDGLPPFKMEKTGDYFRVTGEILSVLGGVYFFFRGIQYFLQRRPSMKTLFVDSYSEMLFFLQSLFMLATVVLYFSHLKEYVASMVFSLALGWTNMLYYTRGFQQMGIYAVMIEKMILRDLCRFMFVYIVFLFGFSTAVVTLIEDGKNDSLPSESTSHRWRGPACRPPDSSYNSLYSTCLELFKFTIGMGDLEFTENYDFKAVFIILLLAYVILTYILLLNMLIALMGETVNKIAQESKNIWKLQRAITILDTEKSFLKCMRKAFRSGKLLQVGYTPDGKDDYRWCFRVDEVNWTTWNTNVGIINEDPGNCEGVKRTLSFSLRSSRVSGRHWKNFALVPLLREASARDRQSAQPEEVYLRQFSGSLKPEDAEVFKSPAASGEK

Assay [4] deals with T1, Transient receptor potential cation channel subfamily V member 3 (Homo sapiens) (UniProt Q8NET8).
T1 sequence (whole entry): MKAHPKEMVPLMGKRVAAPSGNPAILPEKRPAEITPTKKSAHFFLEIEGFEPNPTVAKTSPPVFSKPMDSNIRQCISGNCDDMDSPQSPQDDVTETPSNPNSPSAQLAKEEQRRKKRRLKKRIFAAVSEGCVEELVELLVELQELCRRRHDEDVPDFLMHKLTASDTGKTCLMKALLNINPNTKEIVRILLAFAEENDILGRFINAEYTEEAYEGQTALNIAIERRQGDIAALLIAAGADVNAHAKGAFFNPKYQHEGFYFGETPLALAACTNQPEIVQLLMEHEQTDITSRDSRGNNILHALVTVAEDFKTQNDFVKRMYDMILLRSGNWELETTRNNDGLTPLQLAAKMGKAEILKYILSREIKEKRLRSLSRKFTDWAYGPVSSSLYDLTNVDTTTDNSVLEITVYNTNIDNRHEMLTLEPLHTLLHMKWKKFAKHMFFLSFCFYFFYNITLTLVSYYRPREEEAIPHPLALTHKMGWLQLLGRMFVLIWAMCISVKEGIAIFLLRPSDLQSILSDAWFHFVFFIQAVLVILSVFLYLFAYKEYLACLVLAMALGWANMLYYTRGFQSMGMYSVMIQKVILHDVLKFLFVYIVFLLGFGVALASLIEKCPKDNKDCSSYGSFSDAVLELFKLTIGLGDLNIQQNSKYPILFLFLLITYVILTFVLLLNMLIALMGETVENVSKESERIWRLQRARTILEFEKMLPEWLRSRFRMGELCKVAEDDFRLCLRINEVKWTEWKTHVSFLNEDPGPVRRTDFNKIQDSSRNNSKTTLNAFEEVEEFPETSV
Nature of the assay: Agonist activity at human TRPV3 expressed in HEK293T cells assessed as intracellular Ca2+ influx at 100 uM by Fluo-4 AM staining-based fluorescence analysis. It counts as cell-based. Conditions: HEK-293T. Summed up: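 hTRPV3 transiently expressed in HEK293T; loading and assay at 25 °C, Fluo-4 with probenecid buffer pH 7.4. Agonist 100 and 300 μM menthol, 5 μM ruthenium red as reference; 100 μM compound alone or pretreated 3 min. Data as % of 1000 μM menthol.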

Active and inactive are the calls of the source. The rule behind the calls is not given here.

Sequence of Transient receptor potential cation channel subfamily M member 8 (Mus musculus) (Q8R4D5 whole entry): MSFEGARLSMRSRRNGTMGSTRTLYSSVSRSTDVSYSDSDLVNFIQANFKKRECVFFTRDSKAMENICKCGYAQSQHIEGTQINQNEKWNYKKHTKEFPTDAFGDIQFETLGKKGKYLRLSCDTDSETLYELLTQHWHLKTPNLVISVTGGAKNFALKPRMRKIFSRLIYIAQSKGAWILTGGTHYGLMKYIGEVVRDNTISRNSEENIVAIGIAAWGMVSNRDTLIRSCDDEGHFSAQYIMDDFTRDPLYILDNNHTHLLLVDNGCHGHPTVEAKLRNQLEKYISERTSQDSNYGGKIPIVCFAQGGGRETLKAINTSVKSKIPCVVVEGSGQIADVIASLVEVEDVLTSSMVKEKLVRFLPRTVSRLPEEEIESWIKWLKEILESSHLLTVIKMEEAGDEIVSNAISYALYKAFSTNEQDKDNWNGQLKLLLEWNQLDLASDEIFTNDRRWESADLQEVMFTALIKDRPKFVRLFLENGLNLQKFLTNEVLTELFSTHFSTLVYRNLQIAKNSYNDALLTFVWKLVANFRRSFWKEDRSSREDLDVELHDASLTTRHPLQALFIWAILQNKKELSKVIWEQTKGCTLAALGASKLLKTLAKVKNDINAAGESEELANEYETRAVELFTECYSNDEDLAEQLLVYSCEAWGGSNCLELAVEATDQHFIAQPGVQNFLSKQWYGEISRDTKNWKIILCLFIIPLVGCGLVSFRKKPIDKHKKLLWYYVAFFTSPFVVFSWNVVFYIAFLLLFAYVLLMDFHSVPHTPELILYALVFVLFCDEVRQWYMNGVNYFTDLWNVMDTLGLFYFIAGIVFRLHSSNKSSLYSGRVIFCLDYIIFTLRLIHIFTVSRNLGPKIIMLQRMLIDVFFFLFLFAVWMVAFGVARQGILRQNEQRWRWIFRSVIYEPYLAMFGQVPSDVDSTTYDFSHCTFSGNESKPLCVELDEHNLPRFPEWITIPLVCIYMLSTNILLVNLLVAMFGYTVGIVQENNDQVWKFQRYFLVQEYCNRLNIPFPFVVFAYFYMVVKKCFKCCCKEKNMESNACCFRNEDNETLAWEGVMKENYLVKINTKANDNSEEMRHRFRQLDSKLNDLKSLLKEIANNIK

As to `CC[C@H]1C[C@@H]2CN3CCc4c([nH]c5ccc(OC)cc45)[C@](C(=O)OC)(C2)[C@H]13` [VOACANGINE], the inhibition result in assay [1] is “Active”. For the same molecule, the outcome in assay [2] was Active. Moreover, the inhibition result in assay [3] was “inactive”. Also, the result in assay [4] was inactive.

The values are drawn from ChEMBL document CHEMBL3108739, “Activation and inhibition of thermosensitive TRP channels by voacangine, an alkaloid present in Voacanga africana, an African tree” (J Nat Prod, 2014).
